Measurements taken from ChEMBL document CHEMBL5661974, “Pharmacologic characterization of a potent inhibitor of class I phosphatidylinositide 3-kinases” (Cancer Res, 2007).
The source made the active and inactive calls. The rule behind the calls is not given here.

Experiments:
[1] = system: HCT-116; experiment: Antitumor activity against PIK3CA mutant human HCT-116 cells xenografted female Ncr model assessed as T/C at 30 mg/kg, ip administered twice a daily for 14 days relative to control; type: functional; conditions: time 14 day
[2] = system: MDA-MB-468; experiment: Antitumor activity against PTEN null human MDA-MB-468 cells xenografted female Ncr model assessed as body weight loss at 30 mg/kg, ip administered twice a daily for 14 days relative to control; conditions: time 14 day
[3] = system: OVCAR-3; conditions: Homo sapiens, dose 100.0 mg/kg, route ip
[4] = Inhibition of recombinant human PI3K in cricetulus griseus CHO cells expressing GFP-tagged PDK1 assessed as translocation to the plasma membrane following IGF-1 stimulation by fluorescence assay
Summary of the method: (§1)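 CHO cells expressing GFP-tagged AKT1, AKT2, AKT3 or PDK1, held in 0.05% serum with 0.1% BSA and stimulated with 100 nmol/L IGF-1. Plasma-membrane translocation was read by automated fluorescence imaging, with IC50 from concentration-response curves; Z' above 0.5.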

[5] = AUClast in BALB/C mouse plasma at 50 mg/kg, ip by LC-MS/MS analysis; type: ADME, organism-based; conditions: in vivo
Summary of the method: (§2)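 Female BALB/c mice, 6–8 weeks old, dosed i.p. at 50 mg/kg in 20% […] β-cyclodextrin in saline, 0.1 mL/10 g. Serial blood samples; plasma was methanol-precipitated with an analogue internal standard. LC-MS/MS multiple reaction monitoring, external calibration 2–20,000 nmol/L. Noncompartmental analysis, model 200.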

[6] = system: U-87 MG; experiment: Inhibition of cell invasion in human U-87MG cells at 50 nmol/L by transwell assay relative to control
[7] = system: OVCAR-3; experiment: Antitumor activity against human OVCAR-3 cells xenografted female Ncr model assessed as T/C at 30 mg/kg, ip administered daily for 15 days relative to control; type: functional; conditions: time 15 day
[8] = system: IGROV-1; experiment: Antitumor activity against PIK3CA mutant human IGROV-1 cells xenografted female Ncr model assessed as T/C at 70 mg/kg, ip administered once a daily for 14 days relative to control; type: functional; conditions: time 14 day
[9] = Tmax in BALB/C mouse plasma at 50 mg/kg, ip by LC-MS/MS analysis; type: ADME, organism-based; conditions: in vivo; summary of the method: as §2
[10] = system: PC-3; experiment: Antitumor activity against PTEN null human PC-3 cells xenografted male Ncr model assessed as T/C at 30 mg/kg, ip administered once a daily for 14 days relative to control; type: functional; conditions: time 14 day
[11] = system: OVCAR-3; conditions: Homo sapiens, dose 100.0 mg/kg, route ip; remark: listed apart in the source
[12] = system: PC-3; experiment: Antiproliferative activity against human PC-3 cells harboring PTEN deletion assessed as cell growth inhibition incubated for 96 hrs by SRB assay; type: functional
[13] = Cmax in BALB/C mouse plasma at 50 mg/kg, ip by LC-MS/MS analysis; type: ADME, organism-based; conditions: in vivo; summary of the method: as §2
[14] = Clearance in BALB/C mouse plasma at 2.5 mg/kg, iv by LC-MS/MS analysis; type: ADME, organism-based
Summary of the method: (§3)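 Female BALB/c mice, 6–8 weeks old, given 2.5 mg/kg i.v. in 10% DMSO, 0.5% Tween 20 in saline. Plasma came from serial bleeds; tissues were homogenized in 2 or 3 volumes PBS. Samples were methanol-precipitated with an analogue internal standard, then LC-MS/MS by multiple reaction monitoring against an 8-point external calibration of 2–20,000 nmol/L. Parameters came from WinNonlin noncompartmental analysis, model 201 for plasma and model 200 for tissues.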

[15] = system: MDA-MB-468; experiment: Antiproliferative activity against human MDA-MB-468 cells harboring PTEN deletion assessed as cell growth inhibition incubated for 96 hrs by SRB assay; type: functional
[16] = system: A2780; experiment: Antiproliferative activity against human A2780 cells harboring PI3KCA/PTEN mutant assessed as cell growth inhibition incubated for 96 hrs by SRB assay; type: functional
[17] = system: OVCAR-3; conditions: Homo sapiens, dose 100.0 mg/kg, route ip, time 750.0 min
[18] = system: PC-3; experiment: Antitumor activity against PTEN null human PC-3 cells xenografted male Ncr model assessed as body weight loss at 30 mg/kg, ip administered twice a daily for 14 days relative to control; conditions: time 14 day
[19] = system: HCT-116; experiment: Antitumor activity against PIK3CA mutant human HCT-116 cells xenografted female Ncr model assessed as T/C at 30 mg/kg, ip administered once a daily for 14 days relative to control; type: functional; conditions: time 14 day
[20] = system: HCT-116; experiment: Antitumor activity against PIK3CA mutant human HCT-116 cells xenografted female Ncr model assessed as body weight loss at 30 mg/kg, ip administered twice a daily for 14 days relative to control; conditions: time 14 day
[21] = system: U-87 MG; conditions: Homo sapiens, time 24.0 hrs
[22] = system: A549; experiment: Antiproliferative activity against human A549 cells harboring AKT assessed as cell growth inhibition incubated for 96 hrs by SRB assay; type: functional
[23] = Inhibition of recombinant human PI3K in cricetulus griseus CHO cells expressing GFP-tagged AKT1 assessed as translocation to the plasma membrane following IGF-1 stimulation by fluorescence assay; summary of the method: as §1
[24] = Antitumor activity against PIK3CA mutant human […] cells xenografted female Ncr model assessed as T/C at 100 mg/kg, ip administered twice a daily for 16 days relative to control; type: functional; conditions: time 16 day
[25] = Volume of distribution in BALB/C mouse plasma at 50 mg/kg, ip by LC-MS/MS analysis; type: ADME, organism-based; conditions: in vivo; summary of the method: as §2
[26] = system: U-87 MG; experiment: Inhibition of recombinant PI3K in human U-87MG cells assessed as phosphorylation of AKT at ser473 at 5 times of GI50 concentration within 15 mins treatment by immunoblot analysis; type: cell-based
[27] = system: IGROV-1; experiment: Antiproliferative activity against human IGROV-1 cells harboring PI3KCA/PTEN mutant assessed as cell growth inhibition incubated for 96 hrs by SRB assay; type: functional
[28] = system: U-87 MG; experiment: Inhibition of recombinant PI3K in human U-87MG cells assessed as phosphorylation of GSK3beta at Ser9 at 5 times of GI50 concentration within 15 mins treatment by immunoblot analysis; type: cell-based
[29] = Volume of distribution at steady state in BALB/C mouse at 2.5 mg/kg, iv by LC-MS/MS analysis; type: ADME, organism-based; conditions: in vivo, read-out: Vdss; summary of the method: as §3
[30] = system: MDA-MB-468; experiment: Antitumor activity against PTEN null human MDA-MB-468 cells xenografted female Ncr model assessed as body weight loss at 30 mg/kg, ip administered once a daily for 14 days relative to control; conditions: time 14 day
[31] = Tmax in BALB/C mouse plasma at 2.5 mg/kg, iv by LC-MS/MS analysis; type: ADME, organism-based; summary of the method: as §3
[32] = Half life in BALB/C mouse liver at 2.5 mg/kg, iv by LC-MS/MS analysis; type: ADME, organism-based; summary of the method: as §3
[33] = system: U-87 MG; conditions: Homo sapiens, time 24.0 hrs; remark: listed apart in the source

For `Oc1cccc(-c2nc(N3CCOCC3)c3oc4ncccc4c3n2)c1` [PI-103], the T/C [1] was 28%, the Body weight loss [2] was <15% and the inhibition [3] was “Active”. It also gave an IC50 [4] of 66 nM, an AUClast [5] of 20.459 µM·h and an inhibition at 0.05 µM [6] of 44%. The T/C [7] was 62%, the T/C [8] was 74.7% and the Tmax [9] was 0.25 h. For the same compound, the T/C [10] was 80.8%, the inhibition [11] was “Active” and the GI50 [12] was 100 nM. For the same compound, the Cmax [13] was 6.68 µM, the clearance [14] was 3.17 mL/min and the GI50 [15] was 690 nM. The GI50 [16] was 500 nM, the inhibition [17] was “Active” and the Body weight loss [18] was <15%. The T/C [19] was 68%, the Body weight loss [20] was <15% and the inhibition [21] was “Active”. It also gave a GI50 [22] of 210 nM, an IC50 [23] of 17 nM and a T/C [24] of 36%. For the same compound, the Vd [25] was 0.71 L, the inhibition [26] was “Active” and the GI50 [27] was 60 nM. The inhibition [28] was “Active”, the Vd [29] was 0.052 L and the Body weight loss [30] was <15%. The Tmax [31] was 0 h, the half-life [32] was 4.2 h and the inhibition [33] was “Active”.
